Experimental data taken from ChEMBL document CHEMBL1139880, “Potent and selective agonists of human melanocortin receptor 5: cyclic analogues of alpha-melanocyte-stimulating hormone” (J Med Chem, 2007).
Starred links: 1 amine or outer side, 2 acyl side, 3 side chain; linkers in the order of their positions; H or OH if unused. Positions of bridges follow the written chain, without caps; N, C: chain ends. Non-standard residues stand in square brackets, D forms with d. Residues, ends and D or L forms follow the SMILES beside them. ξ: configuration not given here. X2 = O=C([C@@H](Cc1ccc(Cc2ccccc2)cc1)N[*:1])[*:2]; Oic(3aξ,7aξ) = O=C(O)[C@@H]1CC2CCCCC2N1; Pip = O=C(O)[C@@H]1CCCCN1; Nle = CCCC[C@H](N)C(=O)O

Key:
Melanocortin receptor 5 [1] = target: T1, Melanocortin receptor 5 (Homo sapiens, UniProt P33032); test: Displacement of [125I]NDPalphaMSH from human cloned MC5R expressed in CHO cells; type: cell-based
T1 sequence (P33032 whole entry): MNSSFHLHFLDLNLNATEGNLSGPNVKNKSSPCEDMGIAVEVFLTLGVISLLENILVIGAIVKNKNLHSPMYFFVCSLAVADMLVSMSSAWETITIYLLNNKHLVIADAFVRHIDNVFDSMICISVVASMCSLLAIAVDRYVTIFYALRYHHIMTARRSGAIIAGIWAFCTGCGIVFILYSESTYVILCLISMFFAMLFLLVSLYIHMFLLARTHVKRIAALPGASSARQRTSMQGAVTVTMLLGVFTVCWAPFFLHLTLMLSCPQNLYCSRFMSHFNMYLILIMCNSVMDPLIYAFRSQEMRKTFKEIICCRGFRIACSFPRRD

[2] = target: T2, Melanocyte-stimulating hormone receptor (Homo sapiens, UniProt Q01726); test: Agonist activity at human melanocortin receptor 1b expressed in CHO cells assessed as cAMP accumulation; type: functional, cell-based
T2 sequence (Q01726 whole entry): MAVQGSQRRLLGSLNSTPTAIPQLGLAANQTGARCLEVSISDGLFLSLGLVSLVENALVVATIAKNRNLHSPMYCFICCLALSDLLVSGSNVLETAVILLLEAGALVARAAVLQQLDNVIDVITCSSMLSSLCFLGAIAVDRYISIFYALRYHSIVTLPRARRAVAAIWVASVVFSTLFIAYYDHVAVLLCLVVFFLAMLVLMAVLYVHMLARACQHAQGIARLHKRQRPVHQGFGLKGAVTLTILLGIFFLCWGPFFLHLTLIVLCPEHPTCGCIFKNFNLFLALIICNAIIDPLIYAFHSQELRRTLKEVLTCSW
How it was run: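 Dissociated CHO cells were spun 5 min and resuspended in Earle's balanced salt solution with 10 mM HEPES pH 7.5, 5 mM MgCl2, 1 mM glutamine and 1 mg/mL BSA. They were incubated 40 min at room temperature with compound (0.003–5000 nM) plus 0.6 mM IBMX, then lysed with 0.1 M HCl. cAMP was measured by Flashplate cAMP assay.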

[3] = target: T2, Melanocyte-stimulating hormone receptor; test: Displacement of [125I]NDPalphaMSH from human cloned melanocortin receptor 1b expressed in CHO cells; type: cell-based
Melanocortin receptor 5 [4] = target: T1, Melanocortin receptor 5; test: Agonist activity at human MC5R expressed in CHO cells assessed as cAMP accumulation; type: functional, cell-based
Melanocortin receptor 3 = Melanocortin receptor 3 (Homo sapiens, UniProt P41968); test: Displacement of [125I]NDPalphaMSH from human cloned MC3R expressed in CHO cells; type: cell-based
Melanocortin receptor 3, sequence (P41968 whole entry): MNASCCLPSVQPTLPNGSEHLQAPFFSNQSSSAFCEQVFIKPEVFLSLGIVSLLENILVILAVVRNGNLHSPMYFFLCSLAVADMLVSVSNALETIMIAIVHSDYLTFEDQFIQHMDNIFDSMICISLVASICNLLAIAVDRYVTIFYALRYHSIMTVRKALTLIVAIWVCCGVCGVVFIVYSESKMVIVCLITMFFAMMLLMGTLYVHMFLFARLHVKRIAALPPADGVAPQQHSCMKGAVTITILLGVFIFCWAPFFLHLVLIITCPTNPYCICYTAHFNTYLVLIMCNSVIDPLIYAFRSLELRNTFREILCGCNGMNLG

Melanocortin receptor 4 = Melanocortin receptor 4 (Homo sapiens, UniProt P32245); test: Displacement of [125I]NDPalphaMSH from human cloned MC4R expressed in CHO cells; type: cell-based
Melanocortin receptor 4, sequence (P32245 whole entry): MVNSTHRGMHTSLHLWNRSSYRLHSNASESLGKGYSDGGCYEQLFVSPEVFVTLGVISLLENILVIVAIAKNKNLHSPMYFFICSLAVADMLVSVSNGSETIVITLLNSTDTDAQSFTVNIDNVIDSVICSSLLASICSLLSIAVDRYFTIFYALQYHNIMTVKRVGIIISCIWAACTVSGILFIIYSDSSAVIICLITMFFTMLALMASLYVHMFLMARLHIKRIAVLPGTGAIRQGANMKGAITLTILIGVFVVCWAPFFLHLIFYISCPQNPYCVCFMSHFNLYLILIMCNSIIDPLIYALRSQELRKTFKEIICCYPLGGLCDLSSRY

SMILES | IC50 (Melanocortin receptor 5 [1]) | EC50 [2] | IC50 [3] | EC50 (Melanocortin receptor 5 [4]) | IC50 (Melanocortin receptor 3) | IC50 (Melanocortin receptor 4) | IC50 (Melanocortin receptor 5 [1]; cho) | IC50 ([3]; cho) | IC50 (Melanocortin receptor 4; cho) | IC50 (Melanocortin receptor 3; cho) [nM]
CCCC[C@H](NC(C)=O)C(=O)N[C@H]1CC(=O)NCCCC[C@@H](C(N)=O)NC(=O)[C@H](Cc2c[nH]c3ccccc23)NC(=O)[C@@H]2CCCN2C(=O)[C@@H](Cc2ccc([N+](=O)[O-])cc2)NC(=O)[C@H](Cc2cnc[nH]2)NC1=O | 780 nM (antagonist) | > 500 nM | > 2000 nM | 770 nM (agonist) | > 2000 nM | – | – | – | – | –
CCCC[C@H](NC(C)=O)C(=O)N[C@H]1CC(=O)NCCCC[C@@H](C(N)=O)NC(=O)[C@H](Cc2c[nH]c3ccccc23)NC(=O)[C@@H]2CCCN2C(=O)[C@@H](Cc2ccc(-c3ccccc3)cc2)NC(=O)[C@@H]2CCCN2C1=O | 2.9 nM (antagonist) | 350 nM (agonist) | 2100 nM (antagonist) | 1.6 nM (agonist) | 630 nM (antagonist) | 1000 nM (antagonist) | – | – | – | –
CCCC[C@H](NC(C)=O)C(=O)N[C@H]1CC(=O)NCCCC[C@@H](C(N)=O)NC(=O)[C@H](Cc2c[nH]c3ccccc23)NC(=O)[C@@H]2CCCCN2C(=O)[C@@H](Cc2ccc(-c3ccccc3)cc2)NC(=O)[C@@H]2CC3CCCCC3N2C1=O (some centres not stated) | 0.95 nM (antagonist) | – | > 5000 nM | 0.99 nM (agonist) | > 5000 nM | > 5000 nM | – | – | – | –
CCCC[C@H](NC(C)=O)C(=O)N[C@H]1CC(=O)NCCCC[C@@H](C(N)=O)NC(=O)[C@H](Cc2c[nH]c3ccccc23)NC(=O)[C@@H]2CCCCN2C(=O)[C@@H](Cc2ccc(Cc3ccccc3)cc2)NC(=O)[C@@H]2CC3CCCCC3N2C1=O (some centres not stated) (Ac-[Nle]D[Oic(3aξ,7aξ)][X2][Pip]WK-NH2; lactam 2-7) | 24 nM (antagonist) | – | > 1000 nM | 31 nM (agonist) | > 1000 nM | 1600 nM (antagonist) | – | – | – | –
CCCC[C@H](NC(C)=O)C(=O)N[C@H]1CC(=O)NCCCC[C@@H](C(N)=O)NC(=O)[C@H](Cc2c[nH]c3ccccc23)NC(=O)[C@@H]2CCCN2C(=O)[C@@H](C(c2ccccc2)c2ccccc2)NC(=O)[C@H](Cc2c[nH]cn2)NC1=O | – | – | – | – | – | – | 1500 nM (antagonist) | 2900 nM (antagonist) | 74 nM (antagonist) | > 10000
CCCC[C@H](NC(C)=O)C(=O)N[C@H]1CC(=O)NCCCC[C@@H](C(N)=O)NC(=O)[C@H](Cc2c[nH]c3ccccc23)NC(=O)[C@@H]2CCCN2C(=O)[C@@H](Cc2ccc(OC)cc2)NC(=O)[C@H](Cc2cnc[nH]2)NC1=O | – | 50 nM (agonist) | 500 nM (antagonist) | – | – | – | – | – | – | –
CCCC[C@H](NC(C)=O)C(=O)N[C@H]1CC(=O)NCCCC[C@@H](C(N)=O)NC(=O)[C@H](Cc2c[nH]c3ccccc23)NC(=O)[C@@H]2CCCN2C(=O)[C@@H](Cc2ccc(-c3ccccc3)cc2)NC(=O)[C@@H]2CC3CCCCC3N2C1=O (some centres not stated) | 10 nM (antagonist) | > 2500 nM | 7800 nM (antagonist) | 17 nM (agonist) | 4400 nM (antagonist) | 4700 nM (antagonist) | – | – | – | –
CCCC[C@H](NC(C)=O)C(=O)N[C@H]1CC(=O)NCCCC[C@@H](C(N)=O)NC(=O)[C@H](Cc2c[nH]c3ccccc23)NC(=O)[C@@H]2CCCN2C(=O)[C@@H](Cc2ccc3ccccc3c2)NC(=O)[C@H](Cc2cnc[nH]2)NC1=O | – | 89 nM (agonist) | 880 nM (antagonist) | – | – | – | – | – | – | –
CCCC[C@H](NC(C)=O)C(=O)N[C@H]1CC(=O)NCCCC[C@@H](C(N)=O)NC(=O)[C@H](Cc2c[nH]c3ccccc23)NC(=O)[C@@H]2CCCCN2C(=O)[C@@H](Cc2ccc(-c3ccccc3)cc2)NC(=O)[C@@H]2CCCN2C1=O | 0.15 nM (antagonist) | 28 nM (agonist) | 65 nM (antagonist) | 0.031 nM (agonist) | 270 nM (antagonist) | 160 nM (antagonist) | – | – | – | –
CCCC[C@H](NC(C)=O)C(=O)N[C@H]1CC(=O)NCCCC[C@@H](C(N)=O)NC(=O)[C@H](Cc2c[nH]c3ccccc23)NC(=O)[C@@H]2CCCN2C(=O)[C@H](Cc2ccc(OC)cc2)NC(=O)[C@H](Cc2cnc[nH]2)NC1=O | – | – | > 2000 nM | – | – | – | – | – | – | –
CCCC[C@H](NC(C)=O)C(=O)N[C@H]1CC(=O)NCCCC[C@@H](C(N)=O)NC(=O)[C@H](Cc2c[nH]c3ccccc23)NC(=O)[C@@H]2CCCN2C(=O)[C@H]2Cc3ccccc3CN2C(=O)[C@H](Cc2cnc[nH]2)NC1=O | – | – | – | – | – | – | > 10000 nM | > 10000 nM | – | > 10000
CCCC[C@H](NC(C)=O)C(=O)N[C@H]1CC(=O)NCCCC[C@@H](C(N)=O)NC(=O)[C@H](Cc2c[nH]c3ccccc23)NC(=O)[C@@H]2CCCCN2C(=O)[C@@H](Cc2ccc(-c3ccccc3)cc2)NC(=O)[C@H](C2CCCCC2)NC1=O | 50 nM (antagonist) | > 500 nM | > 10000 nM | 1 nM (agonist) | > 10000 nM | > 10000 nM | – | – | – | –
CCCC[C@H](NC(C)=O)C(=O)N[C@H]1CC(=O)NCCCC[C@@H](C(N)=O)NC(=O)[C@H](Cc2c[nH]c3ccccc23)NC(=O)[C@@H]2CCCCN2C(=O)[C@@H](Cc2ccc(-c3ccccc3)cc2)NC(=O)[C@@H]2Cc3ccccc3CN2C1=O | 2.7 nM (antagonist) | 130 nM (agonist) | 710 nM (antagonist) | 0.45 nM (agonist) | 3900 nM (antagonist) | 720 nM (antagonist) | – | – | – | –
CCCC[C@H](NC(C)=O)C(=O)N[C@H]1CC(=O)NCCCC[C@@H](C(N)=O)NC(=O)[C@H](Cc2c[nH]c3ccccc23)NC(=O)[C@@H]2CCCN2C(=O)[C@@H](Cc2ccc(O)cc2)NC(=O)[C@H](Cc2cnc[nH]2)NC1=O | – | > 2500 nM | > 10000 nM | – | – | – | – | – | – | –
CCCC[C@H](NC(C)=O)C(=O)N[C@H]1CC(=O)NCCCC[C@@H](C(N)=O)NC(=O)[C@H](Cc2c[nH]c3ccccc23)NC(=O)[C@@H]2CCCCN2C(=O)[C@@H](Cc2ccc(-c3ccccc3)cc2)NC(=O)[C@H](C(C)C)NC1=O | 7.3 nM (antagonist) | 330 nM (agonist) | 4900 nM (antagonist) | 0.23 nM (agonist) | > 10000 nM | 4700 nM (antagonist) | – | – | – | –
CCCC[C@H](NC(C)=O)C(=O)N[C@H]1CC(=O)NCCCC[C@@H](C(N)=O)NC(=O)[C@H](Cc2c[nH]c3ccccc23)NC(=O)[C@@H]2CCCCN2C(=O)[C@@H](Cc2ccc(-c3ccccc3)cc2)NC(=O)[C@H](c2ccccc2)NC1=O | 2.1 nM (antagonist) | – | > 1000 nM | 0.29 nM (agonist) | > 1000 nM | 990 nM (antagonist) | – | – | – | –

Next, values leading:

IC50 (Melanocortin receptor 5 [1]) | EC50 [2] | IC50 [3] | EC50 (Melanocortin receptor 5 [4]) | IC50 (Melanocortin receptor 3) | IC50 (Melanocortin receptor 4) | IC50 (Melanocortin receptor 5 [1]; cho) | IC50 ([3]; cho) | IC50 (Melanocortin receptor 4; cho) | IC50 (Melanocortin receptor 3; cho) [nM] | SMILES
– | – | > 10000 nM | – | – | – | – | – | – | – | CCCC[C@H](NC(C)=O)C(=O)N[C@H]1CC(=O)NCCCC[C@@H](C(N)=O)NC(=O)[C@H](Cc2c[nH]c3ccccc23)NC(=O)[C@@H]2CCCN2C(=O)[C@@H](Cc2cnc[nH]2)NC(=O)[C@H](Cc2cnc[nH]2)NC1=O
– | > 1000 nM | 980 nM (antagonist) | – | – | – | – | – | – | – | CCCC[C@H](NC(C)=O)C(=O)N[C@H]1CC(=O)NCCCC[C@@H](C(N)=O)NC(=O)[C@H](Cc2c[nH]c3ccccc23)NC(=O)[C@@H]2CCCN2C(=O)[C@H](Cc2ccccc2)NC(=O)[C@H](Cc2cnc[nH]2)NC1=O
> 10000 nM | – | > 10000 nM | – | > 10000 nM | > 10000 nM | – | – | – | – | CCCC[C@H](NC(C)=O)C(=O)N[C@H]1CC(=O)NCCCC[C@@H](C(N)=O)NC(=O)[C@H](Cc2c[nH]c3ccccc23)NC(=O)[C@@H]2CCCN2C(=O)[C@@H](CCC(N)=O)NC(=O)[C@H](Cc2c[nH]cn2)NC1=O
> 10000 nM | > 2500 nM | > 10000 nM | – | > 10000 nM | > 10000 nM | – | – | – | – | CCCC[C@H](NC(C)=O)C(=O)N[C@H]1CC(=O)NCCCC[C@@H](C(N)=O)NC(=O)[C@H](Cc2c[nH]c3ccccc23)NC(=O)[C@@H]2CCCN2C(=O)[C@@H](CC2CCCCC2)NC(=O)[C@H](Cc2c[nH]cn2)NC1=O
> 10000 nM | – | > 10000 nM | – | > 10000 nM | > 10000 nM | – | – | – | – | CCCC[C@H](NC(C)=O)C(=O)N[C@H]1CC(=O)NCCCC[C@@H](C(N)=O)NC(=O)[C@H](Cc2c[nH]c3ccccc23)NC(=O)[C@@H]2CCCN2C(=O)[C@@H](CCC(=O)O)NC(=O)[C@H](Cc2c[nH]cn2)NC1=O
> 10000 nM | – | > 10000 nM | – | > 10000 nM | – | – | – | – | – | CCCC[C@H](NC(C)=O)C(=O)N[C@H]1CC(=O)NCCCC[C@@H](C(N)=O)NC(=O)[C@H](Cc2c[nH]c3ccccc23)NC(=O)[C@@H]2CCCN2C(=O)[C@@H](CCCCN)NC(=O)[C@H](Cc2cnc[nH]2)NC1=O
> 5000 nM | 540 nM (agonist) | > 5000 nM | > 1500 nM | > 5000 nM | – | – | – | – | – | CCCC[C@H](NC(C)=O)C(=O)N[C@H]1CC(=O)NCCCC[C@@H](C(N)=O)NC(=O)[C@H](Cc2c[nH]c3ccccc23)NC(=O)[C@@H]2CCCN2C(=O)[C@@H](Cc2cccs2)NC(=O)[C@H](Cc2cnc[nH]2)NC1=O
– | – | > 10000 nM | – | – | – | – | – | – | – | CCCC[C@H](NC(C)=O)C(=O)N[C@H]1CC(=O)NCCCC[C@@H](C(N)=O)NC(=O)[C@H](Cc2c[nH]c3ccccc23)NC(=O)[C@@H]2CCCN2C(=O)[C@@H](CCCC)NC(=O)[C@H](Cc2cnc[nH]2)NC1=O
– | 1300 nM (agonist) | 2500 nM (antagonist) | – | – | – | – | – | – | – | CCCC[C@H](NC(C)=O)C(=O)N[C@H]1CC(=O)NCCCC[C@@H](C(N)=O)NC(=O)[C@H](Cc2c[nH]c3ccccc23)NC(=O)[C@@H]2CCCN2C(=O)[C@@H](Cc2ccccc2)NC(=O)[C@H](Cc2cnc[nH]2)NC1=O
